Laboratory results published in ChEMBL document CHEMBL2385035 (J Med Chem, 2013).
pIC50: −log10 of the molar value.

Experiments:
[1] = Apparent permeability in MDCK cells expressing MDR1 at 3 uM after 60 mins by LC-MS/MS analysis; assay type: ADME, cell-based, Canis lupus familiaris; details: dog
[2] = target: T1, Ileal sodium/bile acid cotransporter (Homo sapiens, UniProt Q12908); test: Inhibition of human ASBT expressed in HEK293 cells assessed as inhibition of [3H]-taurocholate uptake after 90 mins by scintillation counting analysis; assay type: cell-based
T1 sequence (Q12908 whole entry): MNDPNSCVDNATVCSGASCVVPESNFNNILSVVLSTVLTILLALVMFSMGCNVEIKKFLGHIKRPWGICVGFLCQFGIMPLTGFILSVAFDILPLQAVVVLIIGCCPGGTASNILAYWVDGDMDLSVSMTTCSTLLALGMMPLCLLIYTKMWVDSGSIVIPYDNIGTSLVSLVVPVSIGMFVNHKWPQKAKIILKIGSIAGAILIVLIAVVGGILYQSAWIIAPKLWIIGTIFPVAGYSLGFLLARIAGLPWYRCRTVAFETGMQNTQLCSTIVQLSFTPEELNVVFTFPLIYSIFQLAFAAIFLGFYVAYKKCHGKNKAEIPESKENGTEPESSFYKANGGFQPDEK

[3] = Cmax in Sprague-Dawley rat portal vein blood at 10 mg/kg, po; assay type: ADME, organism-based; design: dose 10 mg/kg, route oral
How it was run: (§1)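 Fed male SD rats given a single oral gavage dose of 10 mg/kg. Maximum parent drug concentration measured in portal vein blood and in systemic blood.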

[4] = Cmax in Sprague-Dawley rat systemic blood at 10 mg/kg, po; assay type: ADME, organism-based; design: dose 10 mg/kg, route oral; how it was run: as §1

Structure (SMILES)	Papp at 1 h, 3 µM [1] [×10⁻⁶ cm/s]	pIC50 [2]	Cmax [3] [ng/mL]	Cmax [4] [ng/mL]
CCCC[C@]1(CC)CS(=O)(=O)c2cc(C(=O)NCC(C)(C)C(=O)O)c(OC)cc2[C@@H](c2ccccc2)N1	4.3	–	–	–
CCCC[C@]1(CC)CS(=O)(=O)c2cc(CCC(=O)NC(CC(=O)O)CC(=O)O)c(OC)cc2[C@@H](c2ccccc2)N1	–	< 5.52	–	–
CCCC[C@]1(CC)CS(=O)(=O)c2cc(OCP(=O)(O)O)c(OC)cc2[C@@H](c2ccccc2)N1	–	6.05	–	–
CCCC[C@]1(CC)CS(=O)(=O)c2cc(CN3CCC[C@H]3C(=O)O)c(OC)cc2[C@@H](c2ccccc2)N1	–	< 5.52	–	–
CCCC[C@]1(CC)CS(=O)(=O)c2cc(CNC(=O)CP(=O)(O)O)c(OC)cc2[C@@H](c2ccccc2)N1	0.3	–	–	–
CCCC[C@]1(CC)CS(=O)(=O)c2cc(CN(C)CC(=O)O)c(OC)cc2[C@@H](c2ccccc2)N1	1	–	224	1
CCCC[C@]1(CC)CS(=O)(=O)c2cc(CN(CP(=O)(O)O)CP(=O)(O)O)c(OC)cc2[C@@H](c2ccccc2)N1	–	< 5.52	–	–
CCCC[C@]1(CC)CS(=O)(=O)c2cc(CN(CC(=O)O)CC(=O)O)c(OC)cc2[C@@H](c2ccccc2)N1	0.4	6.61	56	43
CCCC[C@]1(CC)CS(=O)(=O)c2cc(C(=O)NCS(=O)(=O)O)c(OC)cc2[C@@H](c2ccccc2)N1	0.7	–	92	4
CCCC[C@]1(CC)CS(=O)(=O)c2cc(OCC(=O)O)c(OC)cc2[C@@H](c2ccccc2)N1	1	7.47	1460	26
CCCC[C@]1(CC)CS(=O)(=O)c2cc(CCP(=O)(O)O)c(OC)cc2[C@@H](c2ccccc2)N1	1.2	–	–	–
CCCC[C@]1(CC)CS(=O)(=O)c2cc(CN(CCS(=O)(=O)O)CCS(=O)(=O)O)c(OC)cc2[C@@H](c2ccccc2)N1	0.8	–	–	–
CCCC[C@]1(CC)CS(=O)(=O)c2cc(CCCC(=O)O)c(OC)cc2[C@@H](c2ccccc2)N1	34.2	–	–	–
CCCC[C@]1(CC)CS(=O)(=O)c2cc(OCCS(=O)(=O)O)c(OC)cc2[C@@H](c2ccccc2)N1	1.2	8.40	220	7
CCCC[C@]1(CC)CS(=O)(=O)c2cc(OCCCC(=O)O)c(OC)cc2[C@@H](c2ccccc2)N1	30.3	7.89	–	–
CCCC[C@]1(CC)CS(=O)(=O)c2cc(CNC(=O)CS(=O)(=O)O)c(OC)cc2[C@@H](c2ccccc2)N1	1.9	–	122	26
CCCC[C@]1(CC)CS(=O)(=O)c2cc(CNC(=O)CNC(CC(=O)O)CC(=O)O)c(OC)cc2[C@@H](c2ccccc2)N1	–	< 5.52	–	–
CCCC[C@]1(CC)CS(=O)(=O)c2cc(C(=O)NCCS(=O)(=O)O)c(OC)cc2[C@@H](c2ccccc2)N1	0.4	–	132	38
